These results are taken from ChEMBL document CHEMBL1158008, “New bioactive flavonoids and stilbenes in cubé resin insecticide” (J Nat Prod, 1999).

The structures appear in SMILES notation.

Test [1] in a line: Inhibition of bovine NADH-ubiquinone oxidoreductase. The arrangement: species or system Bos taurus. The procedure, abridged: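 Bovine heart electron transport particles (inverted inner mitochondrial membrane vesicles, 40 µg protein) preincubated with compound 5 min at 25 °C in 50 mM phosphate pH 7.4, 250 mM sucrose. NADH added (28 µM final); activity followed as A340 loss over 3 min. IC50 from three experiments.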

Test [2] can be described thus: Cytotoxicity against mouse Hepa1clc7 cells after 72 hrs. It counts as functional, cell-based. The procedure, abridged: (§1)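 Test compound added to cultured cells, 72 h incubation, then viability read by MTT (3-(4,5-dimethylthiazol-2-yl)-2,5-diphenyltetrazolium bromide) reduction. IC50 derived from eight replicates per assay.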
The subject of test [3] is MCF7. The test can be described thus: Cytotoxicity against human MCF7 cells after 72 hrs. The format is functional, cell-based. To be noted: MCF7, 72 h. The procedure, abridged:
as §1

`CC1(C)C=Cc2c(ccc(C(=O)/C=C/c3ccc(O)cc3)c2O)O1`: the IC50 in test [1] came to 4.9 µM; in test [2] it was 10 µM; in test [3] it was 27 µM.
On the same counts, the results for `COc1ccc([C@@H]2CC(=O)c3c(O)c(CC=C(C)C)c4c(c3O2)C=CC(C)(C)O4)cc1O` are 2 µM, 3.9 µM and 6.9 µM.
As for `COc1ccc([C@@H]2CC(=O)c3c(O)c(CC=C(C)C)c4c(c3O2)C=CC(C)(C)O4)cc1OC`, the IC50 in test [1] was 2.1 µM; in test [2], 8.5 µM; in test [3], 6.6 µM.
The matching figures for `COc1cc(/C=C/c2ccc3c(c2)OC(C)(C)C=C3)cc(OC)c1OC`: 4.9 µM, 7 µM and 24 µM.
On the same counts, the results for `COc1cc(/C=C/C(=O)c2ccc3c(c2O)C=CC(C)(C)O3)ccc1O` are 4.8 µM, 5.9 µM and 10 µM.
The matching figures for `COc1cc(/C=C/c2ccc(O)cc2)cc2c1C=CC(C)(C)O2`: 5.3 µM, 8.5 µM and above 30 µM.
As for `COc1cc(/C=C/c2cc(OC)c3c(c2)OC(C)(C)C=C3)ccc1O`, the values for the IC50 in test [1], in test [2] and in test [3] were 8.1 µM, 13 µM and above 30 µM, respectively.
On the same counts, the results for `COc1cc([C@@H]2CC(=O)c3c(O)c(CC=C(C)C)c4c(c3O2)C=CC(C)(C)O4)ccc1O` are 0.68 µM, 3.5 µM and 3 µM.
The matching figures for `COc1ccc([C@@H]2CC(=O)c3cc(CC=C(C)C)c4c(c3O2)C=CC(C)(C)O4)cc1OC`: 2.6 µM, 5.1 µM and 5.7 µM.
The matching figures for `COc1cc(OC)c(-c2coc3c4c(ccc3c2=O)OC(C)(C)[C@@H](O)[C@H]4O)cc1OC` (relative stereo): above 30 µM, above 30 µM and above 30 µM.
As for `O=c1c(-c2ccc(O)cc2)coc2cc(O)cc(O)c12` [GENISTEIN], the IC50 in test [1] is 35 µM; in test [2], 11 µM; in test [3] it was above 30 µM.
Turning to `Oc1ccc(/C=C/c2cc(O)cc(O)c2)cc1` [RESVERATROL], the IC50 in test [1] was 26 µM; in test [2] it was 11 µM; in test [3], above 30 µM.

As usually defined, the IC50 is the concentration that gives 50% inhibition. Read a low IC50 as inhibition by little substance.
